The record followed here is PubChem BioAssay.

SMILES strings stand for the structures. Unmarked numbers belong to inactive results. Records with an inconclusive call do not appear. Calls of active or inactive are those of the source.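 Rule for the calls, unless noted: active = inhibition over a set limit, the all-compound mean plus 3 SD, in both replicate runs; inconclusive = over that limit in just one replicate run; inactive = at or under that limit in both runs.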

Test [1] is described as follows: S. cerevisiae growth inhibition in permissive medium (OD615), pilot counter-assay for S. cerevisiae lifespan shortening project, permissive growth control (AID 705;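 active = growth inhibition above 25% in both replicates, a cutoff set 3 SD above the mean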). The conditions noted are these: OD615, 24 h, at 10 µM, stronger effect = higher value. The procedure, abridged:
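System: S. cerevisiae with engineered DeaD lifespan system / Measured by: absorbance (optical density) at 615 nm / Read-out: reduction in yeast growth (OD615) / Times: 4 h cell pre-growth, 24 h exposure at 30 °C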

The nature of test [2]: S. cerevisiae growth inhibition in restrictive medium, OD615, pilot screen, restrictive growth control, yeast lifespan reduction project (AID 706;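 active = growth inhibition above a set limit, 3 SD over mean compound inhibition, in both replicates, cut at about 43% in these data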;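 note: modified DeaD lifespan yeast strain shifted to restrictive glucose medium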). The following applies: OD615, 48 h, at 10 µM, stronger effect = higher value. The procedure, abridged: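 System: Engineered S. cerevisiae DeaD strain | Buffer or medium: Glucose-based CSMM-D restrictive medium | Schedule: 4 h pre-incubation, 48 h exposure at 30 °C | Technique: Optical density at 615 nm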

Test [3] in a line: doxorubicin toxicity protection in MRP-1 cells – H69AR cells, CellTiter-Glo, duplicate, MRP-1 activator project, pilot screen (AID 807;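 active = viability increase at or above a cutoff of the median across tested compounds plus 3 SD, cut at about 8.5% in these data, passing the limit was not always enough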;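 note: compound pretreatment 18-22 h then 72 h combined with doxorubicin; 0% = doxorubicin alone and 100% = vehicle without doxorubicin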). The conditions noted are these: H69AR viability with doxorubicin, CellTiter-Glo luminescence; at 10 µM; stronger effect = higher value.
The nature of test [4]: viability of HCT116 without oncogenic beta-catenin – human colon tumor cells, pilot screen (AID 823;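 active = cell viability at or below a set limit in both duplicate runs, the limit being the all-compound median minus 4 SD, cut at about 23% in these data, passing the limit was not always enough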;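 note: 0% = wells killed by 20 µM Hyamine and 100% = untreated DMSO cell wells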). The following applies: HCT116 beta-catenin knockout viability, CellTiter-Glo, 60 h; at 10 µM; stronger effect = lower value.
Test [5] in a line: viability of PTEN-null HCT116 cells – cell-based, HCT116 clonal line, CellTiter-Glo, pilot screen (AID 824;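 active = viability at or below 27.92% in each of two runs, the all-compound median minus 4 SD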;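 note: 0% = 20 µM Hyamine control and 100% = vehicle cell control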). The following applies: HCT116 PTEN-deleted viability, 60 h, at 10 µM, stronger effect = lower value.
A short description of test [6]: RAM pathway blockade in budding yeast – dse1pr::URA3 reporter, 5-FOA selection, pilot screen (AID 869).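 Note: 0% = DMSO wells with no growth and 100% = 10 µM 1-NA-PP1 with full growth; RAM network block rescues cells from 5-FOA so hits raise OD615 growth.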 The conditions noted are these: S. cerevisiae dse1pr::URA3 5-FOA growth, OD615, 2 d; at 10 µM; stronger effect = higher value; strain carries analog-sensitive mutant Cbk1 kinase.
Test [7] in a line: RAM signaling pathway blockade in yeast – S. cerevisiae, Pdr1DBD-CYC8 efflux-inhibited sensitized strain, primary screen (AID 1298;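 active = RAM network inhibition above 8.4% in each of two replicates, 3 SD over the compound average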;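 note: 0% = DMSO untreated cells without growth and 100% = 10 µM 1-NA-PP1 full growth; higher means more yeast growth rescued from 5-FOA killing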). The conditions noted are these: S. cerevisiae cbk1-as DSE1-URA3 strain, 5-FOA growth OD615, 2 d; at 50 µM; stronger effect = higher value.

Turning to `O=C(O)C1C2C=CC(C2)C1C(=O)OCC1CCCO1` (stereo unspecified), the growth inhibition in test [1] was -6.31%; in test [2], 1.68%. Besides, the viability increase in test [3] is -1.53%. Further, the figures for the viability in test [4] and in test [5] were 98.1% and 94.8%, respectively. For the same compound, in test [6], the inhibition is 0.865%. The RAM network inhibition in test [7] was 1.34%.
With `COC(=O)c1ccc2[nH]c(C)cc(=O)c2c1`, the growth inhibition in test [1] was -15.1%; in test [2], -24.1%. In addition, the viability increase in test [3] is -0.51%. Further, the results for the viability in test [4] and in test [5] were 99.8% and 90.9%, respectively. Besides, the inhibition in test [6] is 1.61%. Further, the RAM network inhibition in test [7] was 4.64%.
Regarding `CC(=O)NC(CCS(C)(=O)=O)C(=O)Nc1ccc(Cl)c(Cl)c1` (stereo unspecified), the growth inhibition is -4.26% in test [1] and -6.39% in test [2]. Besides, in test [3], the viability increase is -1.98%. Further, the viability was 96.9% in test [4] and 89.6% in test [5]. In test [6], the inhibition was 1.11%. The RAM network inhibition in test [7] is 1.53%.
Consider `Nc1sc2c(c1C(=O)NC1CCS(=O)(=O)C1)CCCC2` (stereo unspecified), for which the values for the growth inhibition in test [1] and in test [2] were -5.31% and -3.38%, respectively. For the same compound, the viability increase in test [3] was 0.13%. For the same compound, the viability in test [4] is 93.3%; in test [5] it was 99.1%. In test [6], the inhibition was 1.67%. For the same compound, the RAM network inhibition in test [7] was 3.3%.
`Cn1c(=O)[nH]c(=O)c2c1nc(CN1CCN(c3cccc(Cl)c3)CC1)n2Cc1ccccc1Cl`: the growth inhibition in test [1] is -9.22%; in test [2] it was -6.86%. The viability increase in test [3] is -6.82%. The viability was 41.1% in test [4] and 32.9% in test [5]. Further, the inhibition in test [6] was 1.39%. The RAM network inhibition in test [7] was 4.08%.
`COc1ccc(NC(=O)N(Cc2cccnc2)Cc2ccccc2Cl)c(OC)c1`: the growth inhibition in test [1] was 0.09%; in test [2] it was -1.88%. Moreover, the viability increase in test [3] is -3.53%. The figures for the viability in test [4] and in test [5] were 91.2% and 93.9%, respectively. Moreover, in test [6], the inhibition is 1.02%. The RAM network inhibition in test [7] is -0.05%.
In the case of `CSc1nc2sc3c(c2c(=O)n1C)CCCC3`, the growth inhibition in test [1] was 7.93%; in test [2] it was 8.89%. Moreover, the viability increase in test [3] was -0.98%. Besides, the viability in test [4] is 99.9%; in test [5] it was 94.7%. The inhibition in test [6] was 0.695%. In test [7], the RAM network inhibition was 3.94%.
Turning to `Cc1cc(NCc2ccccc2)nc(-c2ccccc2O)n1`, the growth inhibition is -1.8% in test [1] and -4.48% in test [2]. In test [3], the viability increase was -1.24%. For the same compound, the figures for the viability in test [4] and in test [5] were 69.5% and 70%, respectively. Also, the inhibition in test [6] was 0.345%. In test [7], the RAM network inhibition was 0.61%.
Regarding `CCn1ccnc1C(O)c1cccc(OC)c1OC` (stereo unspecified), the growth inhibition in test [1] is -8.24%; in test [2], -3.01%. Besides, the viability increase in test [3] is -0.74%. In addition, the viability in test [4] is 108%; in test [5], 96.3%. In addition, in test [6], the inhibition is 2.75%. Besides, the RAM network inhibition in test [7] was 3.57%.
In the case of `CCOc1ccccc1NC(=O)CN(c1cc(C)cc(C)c1)S(=O)(=O)c1c(C)noc1C`, the growth inhibition in test [1] was -22.6%; in test [2], -12.1%. In addition, in test [3], the viability increase was -1.39%. Further, the viability in test [4] is 106%; in test [5] it was 95.1%. Also, in test [6], the inhibition is 1.51%. Also, the RAM network inhibition in test [7] was 1.81%.
Turning to `c1ccc(-c2cnn3nnnc3n2)cc1`, the growth inhibition was 0.085% in test [1] and -12.7% in test [2]. Further, the viability increase in test [3] is -1.17%. The viability is 102% in test [4] and 97.9% in test [5]. The inhibition in test [6] is 1.85%. Further, the RAM network inhibition in test [7] is 1.66%.
In the case of `CC(c1ccccc1)C(CC(=O)O)C(=O)NC1CCCCC1` (stereo unspecified), the growth inhibition in test [1] was -12.4%; in test [2] it was -1.39%. In test [3], the viability increase is -0.07%. Besides, the viability in test [4] was 98.2%; in test [5] it was 103%. The inhibition in test [6] is 1.54%. Also, the RAM network inhibition in test [7] was 1.1%.
As to `O=C(CCCCn1c(=O)[nH]c2ccccc2c1=O)NC1CCN(Cc2ccccc2)CC1`, the growth inhibition in test [1] is -14.6%; in test [2] it was -22.8%. In addition, in test [3], the viability increase was -0.32%. The viability is 91.4% in test [4] and 89% in test [5]. Also, the inhibition in test [6] is 0.41%. The RAM network inhibition in test [7] was 0.63%.
Regarding `Brc1ccc2c(c1)c1nc3ccccc3nc1n2CCN1CCOCC1`, the figures for the growth inhibition in test [1] and in test [2] were -11% and -0.14%, respectively. In test [3], the viability increase is -5.95%. Also, the figures for the viability in test [4] and in test [5] were 56% and 59.4%, respectively. The inhibition in test [6] is 4.42%. Further, in test [7], the RAM network inhibition is 5.58%.
Take `CCCCC(CC)CNC(=O)c1cccs1` (stereo unspecified): the values for the growth inhibition in test [1] and in test [2] were 6.58% and 13.6%, respectively. The viability increase in test [3] was 0.39%. Further, the viability in test [4] is 79.2%; in test [5], 85.8%. In test [6], the inhibition is -0.705%. Further, the RAM network inhibition in test [7] is -1.28%.
As for `COc1ccc(OC)c(C2CC(=O)N3CN(c4ccccc4F)CSC3=C2C#N)c1` (stereo unspecified), the growth inhibition in test [1] was 8.3%; in test [2], 14.5%. For the same compound, the viability increase in test [3] is -1.77%. Besides, the viability in test [4] was 98.3%; in test [5], 101%. The inhibition in test [6] was 1.03%. Besides, the RAM network inhibition in test [7] was 8.39%.
As to `Cc1ccc(CNC(=O)CS(=O)Cc2nc(-c3cccs3)oc2C)cc1` (stereo unspecified), the growth inhibition in test [1] was 13.6%; in test [2], 57.4% (active). Besides, the viability increase in test [3] was -2.97%. Besides, the viability is 90.5% in test [4] and 92.7% in test [5]. Moreover, the inhibition in test [6] was 1.67%. For the same compound, the RAM network inhibition in test [7] is 2.88%.
In the case of `CCC(C)Sc1nc2c(c(=O)[nH]c(=O)n2C)n1Cc1ccccc1Cl` (stereo unspecified), the growth inhibition was -0.795% in test [1] and 8.91% in test [2]. In addition, in test [3], the viability increase was -1.95%. In addition, the results for the viability in test [4] and in test [5] were 81.6% and 82.2%, respectively. For the same compound, the inhibition in test [6] is 0.75%. Also, in test [7], the RAM network inhibition is 4.89%.
